Data on 23 molecules can be found in ChEMBL document CHEMBL4765373, “Design, synthesis and biological evaluation of rasagiline-clorgyline hybrids as novel dual inhibitors of monoamine oxidase-B and amyloid-β aggregation against Alzheimer's disease” (Eur J Med Chem, 2020).

Data set [1] has as its target T1, MAO-A (Homo sapiens, UniProt P21397).
T1 sequence (P21397 whole entry): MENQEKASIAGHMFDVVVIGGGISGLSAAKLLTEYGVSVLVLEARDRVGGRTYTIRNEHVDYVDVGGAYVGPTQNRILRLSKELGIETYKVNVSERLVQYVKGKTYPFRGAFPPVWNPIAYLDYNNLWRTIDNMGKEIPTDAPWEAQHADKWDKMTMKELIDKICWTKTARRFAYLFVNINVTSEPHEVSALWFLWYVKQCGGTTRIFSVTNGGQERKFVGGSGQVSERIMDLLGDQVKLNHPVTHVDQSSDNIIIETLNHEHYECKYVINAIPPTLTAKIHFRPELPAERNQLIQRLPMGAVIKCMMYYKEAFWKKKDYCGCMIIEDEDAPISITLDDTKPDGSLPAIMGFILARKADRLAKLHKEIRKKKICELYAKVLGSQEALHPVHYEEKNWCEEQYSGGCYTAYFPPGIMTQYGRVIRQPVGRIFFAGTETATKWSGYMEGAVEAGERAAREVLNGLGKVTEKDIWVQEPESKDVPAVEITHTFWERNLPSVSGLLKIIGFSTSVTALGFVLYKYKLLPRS
The data set can be described thus: Inhibition of recombinant human MAOA expressed in baculovirus infected BTI insect cells at 100 uM using p-tyramine as substrate measured after 15 mins by Amplex red reagent based fluorescence assay relative to control. Conditions: probe p-tyramine. The procedure, abridged: (§1)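 Recombinant human MAO-A or MAO-B with p-tyramine substrate; H2O2 production detected by Amplex Red. Compounds diluted in DMSO/PBS (final DMSO <0.1%) and incubated with enzyme and substrate 15 min at 37 °C in the dark. Fluorescence read at ex/em 545/590 nm; mean ± SD of three independent experiments.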

In data set [2] the target is T2, Amine oxidase [flavin-containing] B (Homo sapiens, UniProt P27338).
T2 sequence (P27338 whole entry): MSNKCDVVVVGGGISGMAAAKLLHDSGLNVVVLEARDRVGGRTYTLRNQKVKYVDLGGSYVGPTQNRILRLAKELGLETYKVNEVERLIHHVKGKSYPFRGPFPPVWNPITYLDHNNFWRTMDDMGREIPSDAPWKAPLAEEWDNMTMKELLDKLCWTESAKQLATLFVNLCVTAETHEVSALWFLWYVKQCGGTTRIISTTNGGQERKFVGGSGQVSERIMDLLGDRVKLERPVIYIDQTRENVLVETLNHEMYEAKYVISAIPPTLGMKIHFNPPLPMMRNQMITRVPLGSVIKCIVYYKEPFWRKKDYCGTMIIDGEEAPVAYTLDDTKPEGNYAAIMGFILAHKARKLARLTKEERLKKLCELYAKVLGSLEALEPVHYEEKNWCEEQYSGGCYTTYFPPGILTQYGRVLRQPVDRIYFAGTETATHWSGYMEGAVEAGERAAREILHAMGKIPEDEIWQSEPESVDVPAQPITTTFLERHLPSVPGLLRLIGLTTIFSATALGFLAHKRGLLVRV
The data set can be described thus: biochemical. Format: cell-based, BTI.

For data set [3], the species on record is Homo sapiens. The data set can be described thus: Selectivity index, ratio of IC50 for recombinant human MAOA expressed in baculovirus infected BTI insect cells to IC50 for recombinant human MAOB expressed in baculovirus infected BTI insect cells. The method, boiled down:
as §1

The species named for data set [4] is Homo sapiens. The data set can be described thus: Inhibition of self-induced amyloid beta (1 to 42) (unknown origin) peptide aggregation at 25 uM measured after 48 hrs by thioflavin-T fluorescence assay relative to control.
Data set [5] in a line: in vitro. Conditions: PAMPA, pH 7.4.
For data set [6], the species on record is Homo sapiens. The data set can be described thus: Inhibition of self-induced amyloid beta (1 to 42) (unknown origin) peptide aggregation assessed as reduction in number of amyloid beta aggregates by TEM analysis.
Data set [7] has as its target T2, Amine oxidase [flavin-containing] B. The data set can be described thus: Inhibition of recombinant human MAOB expressed in baculovirus infected BTI insect cells at 100 uM using p-tyramine as substrate measured after 15 mins by Amplex red reagent based fluorescence assay relative to control. Conditions: 0.25 h. The method, boiled down: as §1
The test system of data set [8] is SH-SY5Y. The data set can be described thus: Neuroprotective activity against 6-OHDA-induced cell death in human SH-SY5Y cells assessed as increase in cell survival at 1.563 to 25 uM incubated for 24 hrs by MTT assay. Format: functional, cell-based. Conditions: dose 1.563-25 µM. The method, boiled down:
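SH-SY5Y cells co-incubated with 200 µM 6-OHDA and compound at 1.563, 3.125, 6.25, 12.5 or 25 µM for 24 h. Viability read by MTT assay against a 6-OHDA-only group. Means ± SEM of three independent experiments.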

pIC50: −log10 of the molar value. Calls of active or inactive are those of the source. The rule behind the calls is not given here. Where only a bound is given, the exact number is not on record here.

With `C#CCN(C)CCCCCCCCOc1ccc2c(c1)OCCC2=O`, the inhibition at 0.25 h, 100 µM in data set [1] was found to be 28.6%. In addition, the pIC50 in data set [2] was 6.37. Also, the Ratio IC50 in data set [3] was over 237. The same molecule yielded an inhibition in data set [4] of 0.34%. Besides, the Papp at 16 h in data set [5] was 8.91 ×10⁻⁶ cm/s.

As for `COc1cc(/C=C/C(=O)CC(=O)/C=C/c2ccc(O)c(OC)c2)ccc1O`, the inhibition in data set [4] turned out to be 46.1%. In addition, the inhibition entry in data set [6] is “Active”.

In data set [5], `C[C@]12CC[C@@H]3c4ccc(O)cc4CC[C@H]3[C@@H]1CC[C@@H]2O` [ESTRADIOL] displayed a Papp at 16 h of 12.4 ×10⁻⁶ cm/s.

Regarding `C#CCN(C)CCCCCOc1ccc2c(c1)CCCC2=O`, the inhibition at 0.25 h, 100 µM in data set [1] was 26.1%. Moreover, in data set [2], the negative-log IC50 (pIC50) is 7.33. Further, in data set [3], the Ratio IC50 was over 2160. The molecule also came in with an inhibition in data set [4] of 10.3%. In addition, the Papp at 16 h in data set [5] worked out at 10.6 ×10⁻⁶ cm/s.

As for `C#CCN(C)CCCCCOc1ccc(C(C)=O)cc1OC`, in data set [1], the inhibition at 0.25 h, 100 µM was 39.5%. Besides, the pIC50 in data set [2] is 5.19. In data set [3], the Ratio IC50 was over 15. For the same molecule, in data set [4], the inhibition turned out to be 5.74%. In data set [5], this molecule gave a Papp at 16 h of 12.9 ×10⁻⁶ cm/s.

Take `CN(C)CCCN1c2ccccc2Sc2ccc(Cl)cc21` [CHLORPROMAZINE]: the apparent permeability (Papp) at 16 h in data set [5] is 7.12 ×10⁻⁶ cm/s.

Regarding `C#CCN(C)CCCCCOc1ccc(C=O)c(OC)c1`, the inhibition at 0.25 h, 100 µM in data set [1] came to 27.1%. In data set [2], the pIC50 was 5.24. The Ratio IC50 in data set [3] was over 17. In addition, in data set [4], the inhibition is 0.82%. For the same molecule, in data set [5], the Papp at 16 h is 14 ×10⁻⁶ cm/s.

With `C#CCN(C)CCCCCCOc1ccc2c(c1)OCCC2=O`, the inhibition at 0.25 h, 100 µM in data set [1] worked out at 34.1%. In data set [2], this molecule gave a pIC50 of 6.93. In data set [3], the Ratio IC50 was over 855. Besides, in data set [4], the inhibition was found to be 0.66%. The same molecule yielded a Papp at 16 h in data set [5] of 8.54 ×10⁻⁶ cm/s.

In the case of `C#CCN(C)CCCCCCOc1ccc2c(c1)CCCC2=O`, the inhibition at 0.25 h, 100 µM in data set [1] came to 25%. The molecule also had a negative logarithm of the IC50 (pIC50) in data set [2] of 6.88. In addition, the Ratio IC50 in data set [3] is over 751. Moreover, in data set [4], the inhibition turned out to be 18.1%. This molecule also gave a Papp at 16 h in data set [5] of 8.58 ×10⁻⁶ cm/s.

For the molecule `C#CCN(C)CCCCCOc1cccc(OC)c1`, the inhibition at 0.25 h, 100 µM in data set [1] worked out at 32.3%. This molecule gave a pIC50 in data set [2] of 7.00. Moreover, the Ratio IC50 in data set [3] was over 991. In data set [4], this molecule displayed an inhibition of 22.2%. In data set [5], this molecule showed a Papp at 16 h of 10.5 ×10⁻⁶ cm/s.

On to `C#CCN(C)CCCCCCOc1ccc2c(c1)CCC2=O`, for which, in data set [1], the inhibition at 0.25 h, 100 µM was 4.42%. For the same molecule, the pIC50 in data set [2] is 6.89. Also, in data set [3], the Ratio IC50 is over 777. Further, the inhibition in data set [4] was determined as 0.68%. In data set [5], this molecule showed a Papp at 16 h of 12.8 ×10⁻⁶ cm/s.

For the molecule `C#CCN(C)CCCCOc1ccc2c(c1)OCCC2=O`, the inhibition at 0.25 h, 100 µM in data set [1] is 22.8%. In data set [2], this molecule showed a negative-log IC50 (pIC50) of 7.23. Further, in data set [3], the Ratio IC50 was over 1700. The same molecule showed an inhibition in data set [4] of 43.9%. The molecule also returned a Papp at 16 h in data set [5] of 13.7 ×10⁻⁶ cm/s.

On to `C#CCN(C)CCCCOc1ccc(C=O)c(OC)c1`, for which the inhibition at 0.25 h, 100 µM in data set [1] stood at 29.4%. Also, in data set [7], the inhibition at 100 µM turned out to be 41.2%. This molecule gave an inhibition in data set [4] of 0.86%. The molecule also had a Papp at 16 h in data set [5] of 13.1 ×10⁻⁶ cm/s.

As to `C#CCN(C)CCCCOc1ccc2c(c1)CCC2=O`, the inhibition at 0.25 h, 100 µM in data set [1] was found to be 7.93%. The negative logarithm of the IC50 (pIC50) in data set [2] was 6.44. Further, the Ratio IC50 in data set [3] was over 273. The molecule further gave an inhibition in data set [4] of 31.3%. This molecule displayed a Papp at 16 h in data set [5] of 9.61 ×10⁻⁶ cm/s.

Regarding `C#CCN(C)CCCCOc1ccc2c(c1)CCCC2=O`, in data set [1], the inhibition at 0.25 h, 100 µM was 30.9%. The same molecule gave a pIC50 in data set [2] of 7.14. In addition, the Ratio IC50 in data set [3] was over 1380. The molecule further displayed an inhibition in data set [4] of 13.4%. In addition, the Papp at 16 h in data set [5] stood at 8.7 ×10⁻⁶ cm/s.

For the molecule `C#CCN(C)CCCCCCOc1ccc(C(C)=O)cc1`, in data set [1], the inhibition at 0.25 h, 100 µM turned out to be 37.3%. For the same molecule, the pIC50 in data set [2] was 7.69. In addition, the Ratio IC50 in data set [3] is over 4900. Besides, in data set [4], the inhibition was determined as 12.7%. Moreover, the Papp at 16 h in data set [5] amounted to 8.69 ×10⁻⁶ cm/s.

For the molecule `C#CCN[C@@H]1CCc2ccccc21` [RASAGILINE], in data set [1], the inhibition at 0.25 h, 100 µM was determined as 47.9%. In addition, the outcome in data set [8] was Active.

On to `C#CCN(C)CCCCCCOc1ccc2c(c1)OCC2=O`, for which the inhibition at 0.25 h, 100 µM in data set [1] was determined as 11.7%. The molecule also showed a negative logarithm of the IC50 (pIC50) in data set [2] of 7.28. Also, in data set [3], the Ratio IC50 was over 1930. Further, the inhibition in data set [4] was 9.76%. The molecule also returned a Papp at 16 h in data set [5] of 8.3 ×10⁻⁶ cm/s.

Take `C#CCN(C)CCCCCCOc1ccc(C=O)c(OC)c1`: the inhibition at 0.25 h, 100 µM in data set [1] came out at 37.4%. Besides, the negative logarithm of the IC50 (pIC50) in data set [2] was 6.26. Also, in data set [3], the Ratio IC50 is over 181. For the same molecule, in data set [4], the inhibition was 0.99%. The molecule further came in with a Papp at 16 h in data set [5] of 11.2 ×10⁻⁶ cm/s.

With `C#CCN(C)CCCCOc1ccc(C(C)=O)cc1`, in data set [1], the inhibition at 0.25 h, 100 µM was 28.6%. The same molecule showed a pIC50 in data set [2] of 7.25. Moreover, the Ratio IC50 in data set [3] is over 1770. This molecule also registered an inhibition in data set [4] of 6.18%. Moreover, the Papp at 16 h in data set [5] was 10.6 ×10⁻⁶ cm/s.

On to `C#CCN(C)CCCCCOc1ccc2c(c1)CCC2=O`, for which the inhibition at 0.25 h, 100 µM in data set [1] was 31%. The molecule further had a pIC50 in data set [2] of 7.02. Also, the Ratio IC50 in data set [3] is over 1060. Further, in data set [4], the inhibition was 11.4%. This molecule yielded a Papp at 16 h in data set [5] of 10.9 ×10⁻⁶ cm/s.

With `C#CCN(C)CCCCOc1ccc(C(C)=O)cc1OC`, in data set [1], the inhibition at 0.25 h, 100 µM stood at 21.1%. In data set [2], this molecule gave a pIC50 of 5.94. Further, the Ratio IC50 in data set [3] was over 87. The molecule also registered an inhibition in data set [4] of 21.8%. This molecule also had a Papp at 16 h in data set [5] of 12.5 ×10⁻⁶ cm/s.

Regarding `C#CCN(C)CCCOc1ccc2c(c1)OCCC2=O`, the inhibition at 0.25 h, 100 µM in data set [1] was 32.1%. In data set [2], this molecule showed a pIC50 of 4.94. Further, the Ratio IC50 in data set [3] is over 9. In addition, the inhibition in data set [4] was determined as 7.77%. In addition, the Papp at 16 h in data set [5] is 9.21 ×10⁻⁶ cm/s.
